The target in series [1] is Histone deacetylase 2 (Homo sapiens, UniProt Q92769). Nature of the series: Inhibition of HDAC2.
A short description of series [2]: Solubility of the compound in 10 % DMSO/Water. It counts as physicochemical.
The subject of series [3] is HCT-116. Briefly: Induction of cell cycle arrest in human HCT116 cells assessed as accumulation at G2/M phase at 10 uM after 24 hrs by flow cytometry (reference value: 9.5 %). It counts as functional. The method, boiled down:
(§1)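 HCT116 cells (1.0 × 10^6) were plated for 24 h, then exposed to compound for 24 or 48 h, with 0.1% DMSO as control. DNA staining used a BD Cycletest Plus DNA reagent kit, and phase percentages (subG1, G0/G1, S, G2/M) were scored; data representative of three independent experiments.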

The test system of series [4] is HCT-116. Briefly: Induction of cell cycle arrest in human HCT116 cells assessed as accumulation at SubG1 phase at 10 uM after 48 hrs by flow cytometry (reference value: 2.3 %). The class given is functional. The method, boiled down:
as §1

In series [5] the test system is HCT-116. Nature of the series: Induction of cell cycle arrest in human HCT116 cells assessed as accumulation at G0/G1 phase at 10 uM after 48 hrs by flow cytometry (reference value: 81.9 %). It counts as functional. The method, boiled down: as §1
Series [6] deals with HCT-116. Nature of the series: Induction of cell cycle arrest in human HCT116 cells assessed as accumulation at S phase at 10 uM after 48 hrs by flow cytometry (reference value: 10.4 %). It counts as functional. Put shortly: as §1
Series [7] deals with HCT-116. Nature of the series: Antiproliferative activity against human HCT116 cells after 3 days by WST-1 assay. It counts as functional, cell-based. The conditions noted are these: HCT-116, 72 h. Put shortly:
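HCT116 human colon cancer cells exposed to compounds for 3 days; growth read by WST-1 assay; IC50 derived from triplicate assays.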

Series [8] addresses Histone deacetylase 1 (Homo sapiens, UniProt Q13547). Briefly: Inhibition of HDAC1.
Series [9] deals with HCT-116. Nature of the series: Induction of cell cycle arrest in human HCT116 cells assessed as accumulation at G0/G1 phase at 10 uM after 24 hrs by flow cytometry (reference value: 74.2 %). It counts as functional. The method, boiled down: as §1
The test system of series [10] is HCT-116. Nature of the series: Induction of cell cycle arrest in human HCT116 cells assessed as accumulation at S phase at 10 uM after 24 hrs by flow cytometry (reference value: 10.6 %). The class given is functional. The method, boiled down: as §1
The subject of series [11] is HCT-116. Nature of the series: Induction of cell cycle arrest in human HCT116 cells assessed as accumulation at SubG1 phase at 10 uM after 24 hrs by flow cytometry (reference value: 5.7 %). It counts as functional. The method, boiled down: as §1
Series [12] concerns HCT-116. Nature of the series: Induction of cell cycle arrest in human HCT116 cells assessed as accumulation at G2/M phase at 10 uM after 48 hrs by flow cytometry (reference value: 5.4 %). It counts as functional. Put shortly: as §1
Series [13] in a line: Tmax in BALB/c mouse at 45 mg/kg, po by HPLC-ESI-MS/MS analysis. The class given is ADME, organism-based. Also noted: dose 45 mg/kg, route oral. The conditions noted are these: in vivo.
Series [14] can be described thus: Half life in BALB/c mouse at 45 mg/kg, po by HPLC-ESI-MS/MS analysis. It counts as ADME, organism-based. Also noted: dose 45 mg/kg, route oral. The conditions noted are these: in vivo.
The nature of series [15]: Cmax in BALB/c mouse at 45 mg/kg, po by HPLC-ESI-MS/MS analysis. It counts as ADME, organism-based. Also noted: dose 45 mg/kg, route oral. The note with it: in vivo.
In series [16] the test system is HCT-116. Nature of the series: Antitumor activity against human HCT116 cells xenografted in BALB/c nu/nu mouse assessed as suppression of tumor growth at 80 mg/kg, po administered every alternate days for 14 days measured up to 16 days relative to control. It counts as functional. The method, boiled down:
(§2)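 Nude mice bearing HCT116 xenografts of 90–110 mm3, grouped as vehicle (0.1% Tween 80, n = 6) or treated (n = 7); oral dosing at 45 or 80 mg/kg on days 0, 2, 4, 6, 8, 10, 12 and 14. Tumor volume and body weight followed over 16 days; tumor effect given as T/C; two-tailed Student t-test versus control, with standard errors shown.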

Series [17] deals with Mus musculus. Briefly: Toxicity in human HCT116 cells xenografted in BALB/c nu/nu mouse assessed as relative body weight change at 80 mg/kg, po for 14 days measured up to day 16. The class given is organism-based, HCT-116. The arrangement: dose 80 mg/kg, route oral. The note with it: in vivo, 336 h. Put shortly:
as §2

For series [18], the system named is HCT-116. Nature of the series: Antitumor activity against human HCT116 cells xenografted in BALB/c nu/nu mouse assessed as suppression of tumor growth at 45 mg/kg, po administered every alternate days for 14 days measured up to day 16 relative to control. It counts as functional. The method, boiled down:
as §2

Series [19] deals with Mus musculus. Briefly: Toxicity in human HCT116 cells xenografted in BALB/c- nu.nu mouse assessed as relative body weight change at 45 mg/kg, po administered every alternate days for 14 days measured up to day 16. The class given is organism-based, HCT-116. The arrangement: dose 45 mg/kg, route oral. The note with it: in vivo, 336 h. The method, boiled down:
as §2

Each structure is given as a SMILES string. pIC50: −log10 of the molar value. Converted amounts (≈) assume the structure as drawn. A value given as a limit tells only on which side of the number the result lay.

Sequence of Histone deacetylase 1 (Q13547 whole entry): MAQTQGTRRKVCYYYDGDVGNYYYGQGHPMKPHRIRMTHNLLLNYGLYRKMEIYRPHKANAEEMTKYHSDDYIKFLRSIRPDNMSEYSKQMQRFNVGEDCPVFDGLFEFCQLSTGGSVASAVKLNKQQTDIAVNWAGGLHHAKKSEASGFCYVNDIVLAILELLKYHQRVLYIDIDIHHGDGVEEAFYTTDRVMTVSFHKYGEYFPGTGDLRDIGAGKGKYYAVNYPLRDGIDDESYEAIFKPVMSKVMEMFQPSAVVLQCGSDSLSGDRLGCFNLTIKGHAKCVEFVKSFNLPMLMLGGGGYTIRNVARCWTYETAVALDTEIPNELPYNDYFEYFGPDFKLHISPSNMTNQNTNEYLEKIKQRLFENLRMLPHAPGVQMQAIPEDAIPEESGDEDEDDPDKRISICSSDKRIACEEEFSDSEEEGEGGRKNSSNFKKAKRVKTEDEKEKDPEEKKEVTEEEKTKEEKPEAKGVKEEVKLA
Sequence of Histone deacetylase 2 (Q92769 whole entry): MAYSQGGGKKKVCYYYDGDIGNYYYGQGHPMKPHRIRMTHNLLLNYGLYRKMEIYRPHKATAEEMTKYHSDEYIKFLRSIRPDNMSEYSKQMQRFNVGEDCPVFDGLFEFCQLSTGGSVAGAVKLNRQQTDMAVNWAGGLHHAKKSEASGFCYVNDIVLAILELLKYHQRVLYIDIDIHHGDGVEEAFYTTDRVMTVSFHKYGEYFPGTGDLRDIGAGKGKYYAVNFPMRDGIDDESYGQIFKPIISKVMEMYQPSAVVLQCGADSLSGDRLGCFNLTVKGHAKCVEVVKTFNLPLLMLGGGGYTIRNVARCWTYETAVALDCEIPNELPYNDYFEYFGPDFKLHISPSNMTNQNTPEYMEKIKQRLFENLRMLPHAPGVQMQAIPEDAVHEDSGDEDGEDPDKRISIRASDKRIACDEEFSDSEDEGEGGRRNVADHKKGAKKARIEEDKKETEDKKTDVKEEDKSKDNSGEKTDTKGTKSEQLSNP

Turning to `CCC(=O)NCc1ccc(C(=O)Nc2cc(-c3cccs3)ccc2N)cc1`, the figures for the pIC50 in [1], in series [7] and in series [8] were 6.33, 6.25 and 7.40, respectively. The molecule also registered a solubility in series [2] of 500 µg/mL (≈ 1320 µM). Moreover, the Activity is reported as 10.7% in series [3]; 1.4% in [4]; 75% in [5]; 2.8% in [6]; 79.5% in series [9]; 5.2% in [10]. Also, the Activity in series [11] was determined as 4.6%; in series [12], 20.8%.

On to `Nc1ccc(-c2cccs2)cc1NC(=O)c1ccc(CNC(=O)N2CCOCC2)cc1`, for which the pIC50 was 6.06 in series [1], 6.36 in [7] and 7.00 in series [8].

With `Nc1ccccc1NC(=O)c1ccc(CN(CCO)Cc2ccc3c(c2)OCO3)cc1`, the pIC50 in series [1] is 5.47; in [7] it was 5.92; in series [8], 5.93. In series [2], the solubility worked out at 200 µg/mL (≈ 477 µM).

On to `CN1CCN(C(=O)NCc2ccc(C(=O)Nc3cc(-c4cccs4)ccc3N)cc2)CC1`, for which the pIC50 in series [1] is 6.10; in [7], 6.28; in series [8], 7.10. For the same molecule, the concentration in solution in [2] (solubility) came to 1000 µg/mL (≈ 2220 µM).

On to `Nc1ccc(-c2cccs2)cc1NC(=O)c1ccc(CN(CCO)Cc2ccc3c(c2)OCO3)cc1`, for which the values for the pIC50 in series [1], in [7] and in series [8] were 6.13, 6.31 and 7.22, respectively. The molecule further returned a solubility in [2] of less than 100 µg/mL.

For `CCN1CCN(C(=O)NCc2ccc(C(=O)Nc3cc(-c4cccs4)ccc3N)cc2)C(=O)C1=O`, the results for the pIC50 in [1], in [7] and in series [8] were 6.17, 6.29 and 7.30, respectively. For the same molecule, the solubility in series [2] amounted to 600 µg/mL (≈ 1220 µM). Further, the Activity in series [3] worked out at 22.4%; in series [4], 1.4%; in [5], 75.3%; in [6] it was 2.8%; in series [9] it was 71.5%; in [10], 3.8%. For the same molecule, the Activity result in [17] was “Non-toxic”; in series [19], “Non-toxic”; in [11], 2.3%; in series [12] it was 20.5%. Moreover, in [13], the Tmax is 1 h. The half-life in series [14] is 2.2 h. Moreover, in series [15], the highest level (Cmax) was 8.3 µM. For the same molecule, the figures for the T/C in series [16] and in [18] were 47% and 60%, respectively.

For the molecule `Nc1ccccc1NC(=O)c1ccc(CNC(=O)OCc2cccnc2)cc1` [ENTINOSTAT], the Activity in [3] came out at 13.6%; in series [4], 30.2%; in series [5] it was 62.1%; in series [6], 2.2%; in series [9] it was 72.7%; in series [10], 4.9%. In addition, the results for the Activity entry in series [19], in [11] and in series [12] were “Toxic”, 8.8% and 5.5%, respectively. Besides, the pIC50 in [7] was 6.12. In addition, the T/C in series [18] turned out to be 51%.

These data come from ChEMBL document CHEMBL1955769 (Bioorg Med Chem Lett, 2012).
